# In the library only some 2% were active in any assay of this set; here they are far more common.
# C8 TRAIL sens – viability loss with TRAIL in NB7+C8 cells, primary screen, TRAIL sensitizer project, cell-based, ATPlite luminescence. inhibition (viability loss, TRAIL sensitization), % at 10 µM. 360,000 tested, 1% active;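 active = compounds causing at least 50% loss of cell viability in the single-dose screen, relative to plate controls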
# PPC-1+TRAIL kill – compounds killing PPC-1 cancer cells with TRAIL present, primary screen, TRAIL potentiator project, ATPLite luminescence, uHTS; PPC-1 cells + TRAIL, ATPLite viability luminescence; cell killing (% activity), % at 4 µM or 5 µM; 220,000 tested, 0.41% active; AID 1443, 2008;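 active = cell killing above 50% in the first pass at 4 µM, then a duplicate retest at 5 µM averaging 50% or more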
# FLuc act counter – FLuc activators, initial screening, artefact control for FLuc-dependent activation tests, biochemical, ATPlite luminescence | Luciferin 4-monooxygenase (Photinus pyralis), P08659 | activation factor at 10 µM | ATPlite luciferase biochemical, 10 min; 0 = ATP-free wells, 1 = DMSO control | 200,000 tested, under 10 active;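 active = luciferase activation factor, scaled between plate controls, of at least 2 with compound at 10 µM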
# Target sequence (P08659 whole entry, looked up): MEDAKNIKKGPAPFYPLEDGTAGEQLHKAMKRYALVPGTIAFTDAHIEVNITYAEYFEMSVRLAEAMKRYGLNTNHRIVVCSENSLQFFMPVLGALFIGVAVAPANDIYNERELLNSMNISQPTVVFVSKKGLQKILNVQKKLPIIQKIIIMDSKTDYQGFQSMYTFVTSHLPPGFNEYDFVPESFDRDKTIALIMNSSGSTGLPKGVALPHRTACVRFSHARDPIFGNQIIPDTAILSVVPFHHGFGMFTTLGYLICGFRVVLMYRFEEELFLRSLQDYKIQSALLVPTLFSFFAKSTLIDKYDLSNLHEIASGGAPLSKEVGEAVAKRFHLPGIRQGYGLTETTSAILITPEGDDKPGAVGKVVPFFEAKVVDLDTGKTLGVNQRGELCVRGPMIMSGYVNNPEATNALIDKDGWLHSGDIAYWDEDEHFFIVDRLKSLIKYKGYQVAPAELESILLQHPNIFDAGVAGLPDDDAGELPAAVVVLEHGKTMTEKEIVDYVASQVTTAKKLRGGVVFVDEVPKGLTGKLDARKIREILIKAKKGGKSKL
#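 test system = cell-free luciferase reagent | medium = PBS as buffer for the ATP substrate | dosing = test compounds dosed from 2 mM stocks in 100% DMSO | incubation = 10 min at ambient temperature | detection = luminescence measurement of luciferase light output | benchmarks = low control with PBS replacing ATP, high control enzyme plus ATP without compound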
# HSP90 refold inh – HSP90 inhibitors, primary screen, cell lysate, luminescence | 290,000 tested, 0.91% active | Rabbit reticulocyte lysate, luciferase refolding luminescence, 3 h | Heat shock protein HSP 90 (rabbit reticulocyte lysate; luciferase refolding) | inhibition, % at 5.6 µM;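 active = inhibition above the screen-wide mean plus 3 SD, computed separately per campaign, cut at about 16% in these data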;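 also: inhibitors lower the luminescence because luciferase stays unfolded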
# FLuc inh counter – firefly luciferase enzyme inhibitors, primary screen, artefact control for luciferase-based inhibitor screens, biochemical, luminescence, ATPLite | inhibition, % at 10 µM | 200,000 tested, 1.5% active | AID 1006, 2008 | Luciferin 4-monooxygenase (Photinus pyralis), P08659 | 10 min;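 active = inhibition above about 50% when tested at 10 µM, limit read from the data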
# PPC1 cytotox – cytotoxicity in PPC-1 cells, confirmation, cytotoxicity control for TRAIL apoptosis potentiator project, cell-based, ATP content luminescence | shares compounds with PPC-1+TRAIL kill | PPC-1 viability, ATPlite luminescence, overnight | cytotoxicity, % at 5 µM | 1,200 tested, 50% active;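 active = reconfirmed compounds whose average cytotoxicity reaches 50% or more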
# Numbers stand for hits; . = inactive; / = no result shown.
SMILES,C8 TRAIL sens,PPC-1+TRAIL kill,FLuc act counter,HSP90 refold inh,FLuc inh counter,PPC1 cytotox
C[C@]12c3[nH]c4cc(-c5ccco5)ccc4c3CCN1C(=O)[C@@H](CC(=O)NCc1ccco1)C[C@@H]2C(=O)N1CCOCC1,.,/,/,/,/,/
O=C(COc1ccccc1)Nc1ccc(Cl)cn1,.,.,.,.,.,/
Cc1cc(N2CC(=O)N(CCc3ccccc3)C(=O)C2)n2ncnc2n1,.,.,.,.,.,.
COC(=O)c1cc(C(=O)Nc2nnc(C3CC3)s2)cc([N+](=O)[O-])c1,.,.,.,.,.,/
CC(=O)c1ccc(N2CCN(C(=O)C(=O)c3cn(CC(=O)N4CCCCCC4)c4ccccc34)CC2)cc1,.,/,/,.,/,/
Cc1ccc(NC(=O)CSc2nnc(-c3ccncc3)o2)cc1,.,.,.,.,.,/
Oc1ccc(/C=N/N2CCCCC2)cc1O,.,/,/,.,/,/
O=c1ccc(-c2ccc(S(=O)(=O)Nc3ccc(F)cc3)s2)n[nH]1,.,/,/,.,/,/
CCC(C)(C(=O)NC1CCCCC1)N(C(=O)CNC(=O)c1ccccc1)c1c(C)n(C)n(-c2ccccc2)c1=O (centres undefined),.,.,.,.,.,/
Nc1c(Cl)ncnc1N/N=C/c1ccccn1,/,.,.,.,.,/
COC(=O)c1nc2ccc(N3CCOCC3)cc2c(C)c1C(=O)OC,63,.,.,.,87,.
CCN(CC(=O)Nc1c(C(=O)OC)[nH]c2ccc(Cl)cc12)c1ccc2c(c1)OCO2,.,.,.,.,.,.
O=C(Nc1nc2ccc(F)cc2s1)c1ccc([N+](=O)[O-])o1,.,/,/,/,/,/
O=C(O)c1ccc(CNCc2ccc(F)cc2)cc1,.,.,.,.,.,/
COc1ccc(-c2c(-c3ccsc3)oc3c2C(O)CCC3)cn1 (centres undefined),.,/,/,/,/,/
NSc1nc(N)c2nc(-c3ccccc3)c(-c3ccccc3)nc2n1,.,.,.,.,.,/
Cc1onc(-c2ccccc2Cl)c1C(=O)NCc1nnnn1-c1ccc(F)c(F)c1,.,/,/,/,/,/
c1csc(C2=NNC(=NC3CCCCC3)SC2)c1,.,.,.,.,74.5,/
O=C(Nc1ccc2ccccc2n1)c1ccccc1,.,/,/,.,/,/
COc1cc(C(=O)N/N=C/c2ccc(OC(=O)c3ccccc3Cl)c(OC)c2)ccc1O,.,/,/,.,/,/
CCCOCc1ccc(O)c2ncccc12,.,.,/,.,/,/
CCOC(=O)Cc1csc(NC(=O)/C=C/c2ccc(OC)cc2)n1,72.4,56.2,.,.,76.4,56.5
Cc1ccc(C(=O)/C=C/Nc2ccccc2C(N)=O)o1,.,.,.,.,63,/
Cc1ccc(-n2ncc(Cl)c2C(=O)NC2CC2)cc1,.,.,.,.,.,/
COc1c(S(=O)(=O)NCCCn2ccnc2)ccc(Cl)c1Cl,.,/,/,.,/,/
SMILES,C8 TRAIL sens,PPC-1+TRAIL kill,FLuc act counter,HSP90 refold inh,FLuc inh counter,PPC1 cytotox
O=S(=O)(c1ccc(S(=O)(=O)N2CCCC2)cc1)N1CCCCCC1,.,.,.,.,.,/
CCOC(=O)c1cc2sccc2n1CC(=O)Nc1ccc(OC)c(OC)c1,.,.,.,.,.,.
COC(=O)CSc1nc2cc(OC)ccc2cc1C#N,70.7,69.5,.,.,.,63.1
CC(=O)Nc1ccc(NC(=O)CSc2nnc(-c3ccc4c(c3)OCO4)o2)cc1,.,/,/,/,/,/
CN(C(=O)c1ccc(S(=O)(=O)N2CCCC2)cc1)C1CCS(=O)(=O)C1 (centres undefined),.,/,/,/,/,/
Cc1nc2c(OCc3ccccc3)cccn2c1N(C)C(=O)C1CCCCC1,.,/,/,/,/,/
CCc1ccc(-n2c(=O)c3c(C)c(C)sc3n(CC(=O)NCC3CCCO3)c2=O)cc1 (centres undefined),.,.,.,.,.,/
c1ccc(CCNc2ccnc3cc4ccccc4cc23)cc1,.,.,.,.,.,.
S=C(c1ccc(-c2ccccc2Cl)o1)N1CCCCC1,.,.,.,.,.,/
Cc1cc2[nH]c3c4ccccc4nc(C)c3c2cc1C,82.7,/,/,/,/,/
O=C(Nc1cccc(Oc2ccccc2)c1)C1Cc2c(-c3ccc4c(c3)OCO4)ccnc2O1 (centres undefined),.,/,/,/,/,/
CCCCCNC(=O)C(c1ccnc2ccccc12)n1c(=O)c(-c2cc3ccccc3[nH]2)nc2ccccc21 (centres undefined),.,/,/,/,/,/
COC(=O)c1ccc(CCc2cc(O)ccc2O)cc1,.,/,/,/,/,/
CC(=O)Nc1nc(COc2ccccc2)cs1,.,.,.,.,.,.
Fc1cccc(Cc2c(-c3cccc(Cl)c3)nc3ccc(Cl)cn23)c1,.,/,/,/,/,/
CCCCN1C2CCCC1CC(NC(=O)c1cccc(Cl)c1)C2 (centres undefined),.,/,/,.,/,/
CCOC(=O)c1ccc(S(=O)(=O)N2CCN(C(=O)c3cccc(S(=O)(=O)N4CC(C)OC(C)C4)c3)CC2)cc1 (centres undefined),.,/,/,/,/,/
O=C(Nc1ccc(NC(=O)c2ccco2)nc1)c1ccco1,68.5,52.6,.,.,84.0,51.9
CC1(C)CC(=O)c2sc(NC(=O)c3ccccc3)nc2C1,/,52.4,.,.,87.7,52.5
CCC(C)C(=O)N1CCc2cc(-c3csc(N)n3)ccc21 (centres undefined),.,.,.,.,67.2,/
COc1cccc(C(C)NC(=O)C2CCCO2)c1 (centres undefined),.,/,/,.,/,/
O=C(Nc1ccc2nn(-c3ccccc3)nc2c1)c1cccnc1,.,.,.,.,.,/
Fc1ccccc1/C=N/Nc1nc(-c2ccccn2)nc2ccccc12,/,61.1,/,.,/,.
COc1ccc(N2CC(NS(=O)(=O)c3cccs3)CC2=O)cc1OC (centres undefined),.,/,/,/,/,/
CCN(CC)c1ccc(C(=O)Nc2cccc(F)c2)cc1,.,.,.,.,.,.
SMILES,C8 TRAIL sens,PPC-1+TRAIL kill,FLuc act counter,HSP90 refold inh,FLuc inh counter,PPC1 cytotox
C[C@H]1CCCCO[C@@H](CN(C)S(=O)(=O)c2ccc(F)cc2)[C@@H](C)CN([C@@H](C)CO)C(=O)c2cc(NC(=O)Nc3ccc4c(c3)OCO4)ccc2O1,.,/,/,/,/,/
COc1ccc(OCc2nnc(SCC(=O)Nc3ccccc3Cl)o2)cc1,.,/,/,.,/,/
COc1ccc(S(=O)(=O)N2CCN(C(=O)c3ccco3)CC2)cc1C(C)(C)C,.,/,/,.,/,/
Cc1oc2c(c1C(=O)NCc1cccnc1)C(=O)c1ccccc1C2=O,/,95.2,.,16.4,.,94.4
COc1ccc(S(=O)(=O)N2CCN(C(=O)c3ccccc3Cc3ccccc3)CC2)cc1OC,.,/,/,/,/,/
CCNC(=S)NNC(=O)c1cc(-c2cccc(OC)c2)nc2ccccc12,.,51,.,.,83,/
CCc1c(C)sc(NC(=O)c2cc(CC(C)C)on2)c1C#N,.,.,.,.,.,.
CCN(CC)c1ccc(C2N(C(=O)N3CCOCC3)CCN2S(=O)(=O)c2ccc(C)cc2)cc1 (centres undefined),.,.,.,.,.,.
CN1CCN(C(=O)c2cccn(Cc3c(Cl)cccc3Cl)c2=O)CC1,.,/,/,.,/,/

# Bioassay records deposited in PubChem by several laboratories.
